Runt-CBFb FRET: inhibitors of RUNX1 Runt–CBFb binding, primary screen, biochemical, FRET, Cerulean-Runt, Venus-CBFb, uHTS; Runt-related transcription factor 1 (Homo sapiens) + Core-binding factor subunit beta …; Cerulean-Runt/Venus-CBFb FRET ratio 530/480, 1 h; inhibition, % at 20 µM; actives 0.46% (n = 220,000); AID 1496, 2009;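 active = inhibition over about 50% at 20 µM in the single-dose screen, limit read from the data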
Target sequence (Q01196 whole entry, looked up): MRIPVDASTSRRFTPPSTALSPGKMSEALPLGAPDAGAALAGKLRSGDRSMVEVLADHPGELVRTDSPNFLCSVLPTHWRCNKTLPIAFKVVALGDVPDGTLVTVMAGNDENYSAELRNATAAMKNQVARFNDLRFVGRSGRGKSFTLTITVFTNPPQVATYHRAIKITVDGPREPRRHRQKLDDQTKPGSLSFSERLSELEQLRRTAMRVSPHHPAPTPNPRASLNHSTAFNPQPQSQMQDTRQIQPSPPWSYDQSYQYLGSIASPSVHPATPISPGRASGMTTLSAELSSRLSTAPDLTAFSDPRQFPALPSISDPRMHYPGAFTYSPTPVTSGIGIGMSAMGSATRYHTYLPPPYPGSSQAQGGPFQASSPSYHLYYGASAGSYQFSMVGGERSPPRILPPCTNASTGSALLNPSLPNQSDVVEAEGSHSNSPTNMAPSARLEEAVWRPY
Target sequence (Q13951 whole entry, looked up): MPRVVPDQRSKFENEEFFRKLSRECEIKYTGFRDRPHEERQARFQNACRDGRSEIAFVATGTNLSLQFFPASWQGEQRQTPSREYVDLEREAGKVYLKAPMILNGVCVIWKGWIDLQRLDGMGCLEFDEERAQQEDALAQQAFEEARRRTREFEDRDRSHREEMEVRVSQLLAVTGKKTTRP
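test system = Cerulean-tagged RUNX1 Runt domain (FRET donor) fusion protein | reagent = Venus-CBFb binding partner, 100 nM | incubation = protein complex preformed 1 h, compound exposure 1 h, room temperature, dark | detection = FRET fluorescence | read-out basis = loss of energy transfer signal | controls = 5 µM unlabeled CBFb as full-inhibition high control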
Efa HMGR inh: inhibitors of E. faecalis class II HMGR, primary screen, biochemical, Enterococcus faecalis; actives 0.41% (n = 190,000); AID 1066, 2008; HMG-CoA reductase (Enterococcus faecalis, mvaE); purified E. faecalis HMGR, NADPH absorbance 340 nm kinetic; inhibition, % at 10 µM;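 active = inhibition above a set limit, the median over all tested compounds plus 3 SD, cut at about 9.5% in these data; inconclusive = no clear call, values can overlap the other calls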;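 also: enzyme runs in reverse so mevalonate oxidation gives rising NADPH absorbance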
PHOSPHO1 block: PubChem AID 1565; Phosphoethanolamine/phosphocholine phosphatase (Homo sapiens), Q8TCT1; recombinant PHOSPHO1, absorbance phosphatase assay; inhibition, % at 13.3 µM; actives 1.1% (n = 290,000); in the data active = inhibition above about 60%
Wee1 degr inh: Wee1 degradation inhibitors, primary screen, cell-based, HeLa, Wee1K328M-luciferase, luminescence; Wee1-like protein kinase (Homo sapiens), P30291; actives 1.2% (n = 220,000); HeLa Luc-Wee1K328M stability; 100% = proteasome inhibitor MG132 effect; reporter increase, % at 5 µM;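 active = activation above the mean of all tested compounds plus 3 SD, set per screening run, cut at about 8.8% in these data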;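 also: cells exposed to compound for 20 h before luminescence read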
RanGTP-Imp inh: inhibitors of RanGTP-importin-beta interaction, primary screen, biochemical, FRET, CFP-Ran, YFP-importin-beta, homogeneous; AID 2216, 2009; Ran GTPase (GTP-bound) - importin-beta complex; inhibition, % (concentration not given with the values); cell-free CFP-Ran/YFP-importin-beta FRET ratio; actives 1.1% (n = 300,000);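 active = more than half of the replicate wells show a fall in the fluorescence ratio signal beyond about 16%, limit read from the data, passing the limit was not always enough; inconclusive = exactly half of the replicate wells pass the set limit; inactive = fewer than half of replicates pass the limit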
Runt-SMMHC FRET: inhibitors of RUNX1 Runt–CBFb-SMMHC binding, primary screen, biochemical, FRET, Cerulean-Runt, Venus-CBFb-SMMHC, uHTS; Runt-related transcription factor 1 (Homo sapiens) + Core-binding factor subunit beta …; AID 1434, 2008; inhibition, % at 20 µM; actives 0.74% (n = 220,000); Cerulean-Runt/Venus-CBFb-SMMHC FRET ratio 530/480, 1 h;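 active = mean inhibition across duplicate retests at 20 µM reaching about 50%, limit read from the data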;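 also: inhibitors lower the FRET ratio by blocking Runt binding to CBFb-SMMHC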
A number is an active result; 0 = inactive; ? = inconclusive; - = no result given; ! = not confirmed by another sample. Shown are actives, neighbours in structure and some others; about 3.4% of the full set was active somewhere.

SMILES | Runt-CBFb FRET | Efa HMGR inh | PHOSPHO1 block | Wee1 degr inh | RanGTP-Imp inh | Runt-SMMHC FRET
COc1ccc(N2CCN(C(=O)CCCn3c(=S)[nH]c4cc5c(cc4c3=O)OCO5)CC2)cc1 | 0 | 0 | 0 | 0 | 0 | 0
NC(=S)N/N=C\c1ccc(-c2cccc(Cl)c2Cl)o1 | 0 | 0 | 95.4 | 0 | 0 | 0
COc1ccc(C(C)=O)cc1CC(=O)NCCCn1ccnc1 | - | - | 0 | - | 0 | -
CCCOc1ccc(CCc2n[nH]c(=S)n2-c2ccccc2)cc1 | 0 | 0 | 0 | 0 | ? | 0
CCCn1c(SCC(=O)Nc2ccccc2OC)nnc1-c1ccco1 | - | - | 0 | - | ? | -
COc1ccc(C2NC(=S)NC3=C2N2CCC3CC2)cc1 (centres undefined) | 0 | - | 0 | 0 | 0 | 0
COc1cc(-c2nn3c(Cc4ccccc4)nnc3s2)cc(OC)c1OC | 0 | 0 | 77 | 0 | 0 | 0
CCN(CC(=O)Nc1c(F)cccc1F)C(=O)CNC(=O)c1ccc(C)s1 | - | - | 0 | - | 0 | -
CCN(CC)c1ccc(-c2nn3c(-c4cccnc4)nnc3s2)cc1 | 0 | 0 | 0 | 0 | 0 | 80
Cc1cccc2c1c1ccc3c(c1n2C)C(=O)C=CC3=O | 51.8 | - | 0 | 0 | - | 0
Cc1cc(NC(=O)C(C)C)ncc1NC(=O)Cc1ccccc1 | 0 | 0 | 0 | 10.3 | 0 | 0
CCOC(=O)N1CCN(S(=O)(=O)c2ccc(C(=O)N(CCCN(C)C)c3nc4ccc(Cl)cc4s3)cc2)CC1 | - | - | 62.8 | - | 0 | -
O=C(CN1C(=O)NC2(CCCCCCC2)C1=O)NC1CCCc2ccccc21 (centres undefined) | 0 | 0 | 173 | 0 | 0 | 0
CCC(C)/C=C/C1=CC2=C(Cl)C(=O)C3(C)OC(=O)C(C(=O)C(C)C(C)O)C3C2=CO1 (centres undefined) | 0 | 0 | 0 | 0 | 87.8 | 85.4
N=c1c(S(=O)(=O)c2ccccc2)cc2c(=O)n3ccccc3nc2n1CCCN1CCOCC1 | - | - | 0 | - | 155 | -
N#Cc1cc2c(=O)n3ccccc3nc2n(CCCn2ccnc2)c1=N | 0 | 0 | 0 | 0 | 140.5 | 0
CCCn1c(=N)c(S(=O)(=O)c2ccc(F)cc2)cc2c(=O)n3cccc(C)c3nc21 | - | - | 0 | - | 144 | -
COC(=O)CSc1nc2sc3c(c2c(=O)n1C1CCCCC1)CCN(C)C3 | 0 | 0 | 0 | 0 | 26.3 | 0
COc1ccc(NC(=S)N2CCN(C(=O)C3CCCO3)CC2)cc1 (centres undefined) | - | - | 0 | - | 0 | -
N#CC1=C(N)Oc2n[nH]c(-c3ccc(F)cc3)c2C1c1cccnc1 (centres undefined) | 0 | 0 | 0 | 0 | 0 | 0
COC(=O)c1cc2c(=O)n3ccccc3nc2n(C(C)C)c1=N | - | - | - | 0 | - | -
COc1cccc2c(=O)c(C(=O)NCc3cccs3)c[nH]c12 | 0 | 0 | 0 | 0 | 0 | 0
O=S(=O)(c1ccc(F)c(F)c1)N1CCC2(CC1)OCCO2 | - | - | 0 | - | 0 | -
COP(=O)(OC)c1nc(-c2ccccc2)oc1NCc1ccccc1 | 0 | 0 | 0 | 0 | 0 | 0
Nc1nonc1NC(=O)CSc1ncccc1C(=O)O | 0 | 0 | 0 | 14.1 | 0 | 0
SMILES | Runt-CBFb FRET | Efa HMGR inh | PHOSPHO1 block | Wee1 degr inh | RanGTP-Imp inh | Runt-SMMHC FRET
Cc1nn(Cc2ccc([N+](=O)[O-])cc2)c(=O)n1-c1cccc(Cl)c1 | 0 | 0 | 0 | 0 | 20 | 0
C#CCOCCOCCOCCNc1nc(N2CCN(C(=O)C([C@@H](C)CC)n3cc(C(N)CC(C)C)nn3)CC2)nc(N2CCN(C(=O)[C@H](CCC(=O)O)n3cc(C(N)Cc4ccc(O)cc4)nn3)CC2)n1 (some centres undefined) | 0 | 0 | 0 | 11 | 0 | 0
Cc1ccc(S(=O)(=O)N(C)C)cc1NC(=O)COC(=O)CSc1ccccc1 | - | - | - | - | 0 | -
CCOC(=O)c1sc2cc([N+](=O)[O-])cc(SCC(=O)OC)c2c1N | 0 | 0 | 99 | 0 | 0 | 0
O=C(Oc1cccc2c(O)cccc12)c1ccccc1 | 0 | 0 | 0 | 0 | 0 | 0
O=C(CN1C2CCC1CC(NC(=O)Nc1ccccc1)C2)NCc1ccco1 (centres undefined) | 0 | 0 | 0 | 10 | 0 | 0
CN1CCN(Cc2c(O)ccc3c(=O)c(Oc4ccccc4Cl)c(C(F)(F)F)oc23)CC1 | 0 | 0 | 0 | 0 | 22 | 0
N#CC1=C(N)N(c2ccccc2)C(=O)C1 | 0 | 0 | 0 | 0 | 0 | 0
Cc1ccc(CNC(=O)c2ccc(S(=O)(=O)Nc3c(C)n(C)n(-c4ccccc4)c3=O)cc2)cc1 | 0 | - | 0 | 0 | 0 | 0
CC(=O)Nc1cccc(NC(=O)CSc2nc(=O)n(CCCN3CCOCC3)c3c2CCC3)c1 | - | - | - | - | 0 | -
CCN(CC)c1ccc(-c2c(C#N)c(N)nc(OC)c2C#N)cc1 | 0 | 0 | 0 | 0 | 0 | 99
Brc1ccccc1C1=Nn2c(nnc2-c2ccccc2)SC1 | 0 | 0 | 83.3 | 0 | 0 | 0
COc1ccc(NC(=O)CCN2CCN(c3ccc(F)cc3)CC2)cc1 | - | - | 0 | - | 0 | -
COc1ccccc1-n1cnnc1SCC(=O)N1CC(=O)Nc2ccccc21 | 0 | 9.6 | 0 | 0 | 0 | 0
Cc1ccc(S(=O)(=O)NCC(=O)N(c2ccccc2)C(C(=O)NCc2ccccc2)c2ccco2)cc1 (centres undefined) | 0 | 0 | 0 | 0 | 0 | 0
Cc1ccc(Cl)cc1NC(=O)COC(=O)C12CC3CC(CC(C3)C1)C2 | 0 | 14! | 0 | 0 | 0 | 0
Nc1cccc2c1C(=O)N(C(=O)c1ccc(S(=O)(=O)N3CCCCCC3)cc1)C2=O | 0 | 0 | 0 | 0 | 0 | 57.8
CC(=O)Nc1ccc(NC(=O)C(C)OC(=O)CCc2c[nH]c3ccccc23)cc1 (centres undefined) | - | - | - | - | 0 | -
COc1ccc(C2N(Cc3ccccc3)CCN2Cc2ccccc2)cc1[N+](=O)[O-] | 0 | 0 | 60.0 | 0 | 0 | 0
O=C(Cn1nnc(-c2cccc(C(F)(F)F)c2)n1)NC1CCCC1 | 0 | 0 | 0 | 0 | 0 | 0
O=C1/C(=C/c2ccc(O)c(O)c2)Oc2cc(O)ccc21 | 0 | - | 0 | - | - | 54.6
CC1=Nc2ccc(C)c3nc(C)cc(c23)N1c1ccc(C)cc1 | - | 0 | - | 0 | 65 | -
Cc1oc(-c2ccccc2F)nc1CS(=O)(=O)CC(=O)NCc1ccco1 | 0 | 0 | 0 | 9.2 | 0 | 0
CCCn1c(SCC(=O)NC2CC2)nnc1-c1ccccn1 | - | - | 0 | - | 0 | -
Cc1ccc(C(=O)Nc2c3c(nn2C(C)(C)C)CS(=O)(=O)C3)cc1[N+](=O)[O-] | - | - | 0 | - | 0 | -

Screening results from PubChem BioAssay.
